# Screening results deposited in PubChem by Johns Hopkins Ion Channel Center.
# Shown are actives, neighbours in structure and some others; about 3.5% of the full set was active somewhere.
# MrgX1 allo act: allosterically activates human MrgX1 receptor signaling. Q96LB2. MrgX1-HEK293, Fluo-4 calcium flux, FDSS; hits give high values. B-score at 10 µM. 310,000 tested, 0.63% active;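 active means plate-corrected calcium response at least 3 library SD above typical, normal starting fluorescence, not activating the receptor alone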;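 further: compound read alongside a low EC10 to EC30 dose of BAM8-22 agonist; peak minus trough fluorescence over baseline measured at the second addition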
# Target sequence (Q96LB2 whole entry, looked up): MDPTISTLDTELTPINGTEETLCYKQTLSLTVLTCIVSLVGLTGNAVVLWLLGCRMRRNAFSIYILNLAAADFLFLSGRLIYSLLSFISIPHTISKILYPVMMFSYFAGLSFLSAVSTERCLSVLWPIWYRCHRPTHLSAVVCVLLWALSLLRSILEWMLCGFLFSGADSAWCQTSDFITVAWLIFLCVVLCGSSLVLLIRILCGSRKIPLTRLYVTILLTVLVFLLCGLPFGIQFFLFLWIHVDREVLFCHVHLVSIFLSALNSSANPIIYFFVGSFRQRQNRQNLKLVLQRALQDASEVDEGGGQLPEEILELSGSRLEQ
# MrgX1 antagonist: blocks BAM8-22 activation of human MrgX1 receptor; B-score at 10 µM; Q96LB2; MRGX1-HEK293 calcium flux, Fluo-4, BAM8-22 antagonism; hits give low values; AID 588676; 310,000 tested, 1.3% active;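 active means calcium-response B-score plate-corrected more than 3 library SD below zero, starting fluorescence within 5 deviations, no agonist response on first addition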;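 further: peak minus trough fluorescence over baseline after final BAM8-22 challenge near maximal dose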
# RGS4 inh: inhibitors of human RGS4; P49798; HEK293 M3R/RGS4 inducible, Fluo-4 calcium flux; hits give high values; triggered by carbachol at its EC20; B-score at 10 µM; 310,000 tested, 0.45% active; AID 463165;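 active means B-score, a plate-corrected calcium signal, over three deviations above library mean, with baseline fluorescence within five deviations of library mean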;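 further: RGS4 expression induced by doxycycline in cells with stable M3 receptor; B-score is computed from the integrated fluorescence ratio over baseline after carbachol; higher B-score means a larger calcium signal and so more RGS4 inhibition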
# Target sequence (P49798 whole entry, looked up): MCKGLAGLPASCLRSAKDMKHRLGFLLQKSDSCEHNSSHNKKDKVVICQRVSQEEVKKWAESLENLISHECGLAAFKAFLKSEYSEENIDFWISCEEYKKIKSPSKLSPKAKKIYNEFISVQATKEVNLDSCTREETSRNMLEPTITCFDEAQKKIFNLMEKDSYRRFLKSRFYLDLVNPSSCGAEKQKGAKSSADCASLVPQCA
# MrgX1 agonist: activates human MrgX1 receptor signaling | Q96LB2 | B-score at 10 µM | 310,000 tested, 0.44% active | MrgX1-HEK293 cells, Fluo-4 calcium fluorescence, agonist mode; hits give high values;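 active means calcium response B-score plate-corrected fluorescence ratio at least 3 library SD, with starting fluorescence B-score inside 5 SD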
#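 Test system: HEK293 cells stably expressing human MrgX1 receptor; Input: fifteen thousand cells per well; Dosing: compound delivered in addition one of three; Schedule: overnight seeding, then 1 h dark dye loading; Technique: Fluo-4 NW calcium fluorescence; Measure: B-scored fluorescence response ratio; Controls: positive and negative controls per plate.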
# RGS4 pot: potentiators or activators of RGS4; HEK293 M3R/inducible RGS4, carbachol calcium flux Fluo4; hits give low values; B-score at 10 µM; 310,000 tested, 0.92% active; AID 463111;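 active means B-score of the integrated calcium signal more than 4 SD below the library mean, with starting fluorescence not abnormally high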;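 further: negative B-score means reduced calcium response which marks RGS4 activation or potentiation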
#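 Assay system: Inducible-RGS4 HEK293 cells carrying M3 receptor | Schedule: Compound preincubation 20 min at room temperature before agonist | Signal: Kinetic calcium fluorescence imaging with Fluo4-AM dye, 2 µM | Read-out basis: B score from integrated fluorescence ratio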
# RGS4 activ val: confirmation of RGS4 activators; HEK293 M3R/RGS4 inducible, carbachol calcium flux Fluo4; shares compounds with RGS4 pot; 1,100 tested, 89% active; inhibition, % at 10 µM;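 active means inhibition above 3 SD of the buffer control wells, cut at about 41% in these data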;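 further: signal is the integrated peak-minus-minimum Fluo4 fluorescence over baseline ratio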
# M3R Ca counter: activity in cells without induced RGS4 expression; shares compounds with RGS4 pot; HEK293 M3R non-induced RGS4, Fluo4 calcium flux; after carbachol challenge at its EC90; inhibition, % at 10 µM; 1,100 tested, 82% active;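 active means inhibition exceeding 3 SD of buffer-only control wells, cut at about 26% in these data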;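 further: percent drop in integrated peak-minus-baseline over baseline Fluo4 ratio after carbachol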
# Numbers without * were called inactive; i = inactive; · = no result given.
SMILES,MrgX1 allo act,MrgX1 antagonist,RGS4 inh,MrgX1 agonist,RGS4 pot,RGS4 activ val,M3R Ca counter
Cc1ccc(/C=C/S(=O)(=O)Nc2ccc(C)cc2)cc1,i,i,i,i,-9.8*,90*,44*
COC(=O)c1ccc(OC)c(CSc2nnc(-c3ccc(C(C)(C)C)cc3)o2)c1,i,i,i,i,-7.9*,58*,84*
Cc1oc(-c2cccc(Cl)c2)nc1CN1CCCC(C(=O)NC(C)c2ccc3c(c2)OCCO3)C1 (centres undefined),i,i,i,i,-7*,·,·
Cc1oc(-c2ccc(Cl)cc2)cc1C(=O)/C(C#N)=C/Nc1ccccc1,i,i,i,i,i,·,·
O=C(C[n+]1ccccc1)N1c2ccccc2Sc2ccccc21,i,i,i,i,-12*,93*,96*
CCOC(=O)c1cc2c(ccn2C)n1Cc1cc(C)ccc1C,i,i,i,i,-8*,85*,30*
O=S(=O)(c1ccc(N2CC=C(c3ccccc3)CC2)nc1)N1CCCC1,i,i,i,i,-9.3*,54*,0
Cc1ccc(Cc2c(C)nc3nc(SCC(=O)NCCCN4CCCC4)nn3c2C)cc1,i,i,i,i,-9.6*,41*,0
O=C(CN1CCN(CCOCCO)CC1)N1c2ccccc2Sc2ccc(Cl)cc21,i,i,i,i,-9.1*,88*,64*
CCOc1ccc(Br)cc1C1C(C(=O)OC)=C(N)Oc2cc(N(C)C)ccc21 (centres undefined),i,i,i,i,-9.2*,92*,69*
O=C(CN(C(=O)CNC(=O)c1ccco1)c1cccc(F)c1)NC1CCCCC1,i,i,i,i,i,·,·
O=C(CNC1CCCCCC1)Nc1ccc(S(=O)(=O)NC2CC2)cc1,i,i,i,i,-7.7*,64*,84*
Cc1noc2ncnc(Oc3cc(Cl)ccc3Cl)c12,i,i,i,i,i,·,·
CCOCCCNC(=S)N(CCCN(C)C)Cc1cc2cc3c(cc2[nH]c1=O)OCCO3,i,i,i,i,i,·,·
CCOC(=O)c1cc2sc(C)cc2n1CCCN1C(=O)c2ccccc2C1=O,i,i,i,i,-7.8*,90*,42*
O=C(Nc1ccccc1C(=O)O)c1cc(S(=O)(=O)N2CCCCC2)c(Cl)cc1Cl,i,i,i,i,i,·,·
Cc1cc(C)cc(NC(=O)c2ccc(Cn3nc(C)c(Cl)c3C)o2)c1,i,i,i,i,-12*,70*,64*
Cc1cccc(OCc2nc(C#N)c(N3CC(C)CC(C)C3)o2)c1 (centres undefined),i,i,i,i,-9.1*,94*,70*
C=C(C)CN1CCN(S(=O)(=O)c2ccc(C)c(N(C)S(=O)(=O)c3ccc(C)cc3)c2C)CC1,i,i,i,i,i,·,·
Cc1cccc2nc(COc3ccc(Cl)c4cccnc34)cn12,i,i,i,i,-10*,0,84*
Cc1[nH]c2ccccc2c1/C=N/NC(N)=S,i,i,i,i,i,·,·
O=C(Nc1ccccc1N1CCN(C(=O)c2ccccc2)CC1)c1ccc(Br)o1,i,i,i,i,-7.8*,48*,0
CSCc1cc(N2CCOCC2)nc(-c2ccccc2)n1,i,i,i,i,i,·,·
CCOc1cc(C)c(Cl)cc1S(=O)(=O)NCC1CCCO1 (centres undefined),i,i,·,i,·,·,·
CN(C)CCN(Cc1cc2cc3c(cc2[nH]c1=O)OCO3)C(=S)NCC1CCCO1 (centres undefined),i,i,i,i,i,·,·
SMILES,MrgX1 allo act,MrgX1 antagonist,RGS4 inh,MrgX1 agonist,RGS4 pot,RGS4 activ val,M3R Ca counter
C[n+]1c2n(c3ccccc31)N=C(c1cc(C(C)(C)C)c(O)c(C(C)(C)C)c1)CS2,i,-8.6*,i,i,-13*,94*,83*
CC(C)n1cc([C@@H]2C[C@H]3CN(Cc4cccc(Cl)c4)C(=O)[C@]34CCCN24)cn1,i,i,i,i,-7.6*,46*,84*
COc1ccc(CN(C)C(=O)c2cc(-c3ccc(OC)c(OC)c3)nc3ccccc23)c(OC)c1,i,i,i,i,-9*,69*,84*
CCOC(=O)NC(=O)c1cn(Nc2ccccc2)c(=O)[nH]c1=O,i,i,i,i,i,·,·
O=C(CN1CCCCCC1)N1c2ccccc2Sc2ccccc21,i,i,i,i,-11*,92*,92*
COc1ccc(-c2csc3ncnc(N4CCN(c5ccccc5OC)CC4)c23)cc1,i,i,i,i,-8.6*,86*,49*
CC(/C=N/n1c(-c2n[nH]c3c2CCC3)n[nH]c1=S)=C\c1ccco1,i,i,i,i,-9*,93*,90*
Cc1ccc(C(=O)O/N=C2/CC3CCC2(C)[C@@]3(C)CBr)cc1 (some centres undefined),i,i,i,i,i,·,·
c1ccc(Cn2c(-c3ccccc3)c[n+]3c2SCCC3)cc1,i,i,i,i,-11*,92*,89*
CC(=O)Nc1ccc(S(=O)(=O)Nc2ccc(S(=O)(=O)N3CCCC3)cc2)cc1,i,i,i,i,i,·,·
COC(=O)C1=C(C)OC(N)=C(C#N)C1c1cc2cccc(C)c2nc1Cl (centres undefined),i,i,i,i,i,·,·
NS(=O)(=O)c1cnccc1NCCc1ccccc1,i,i,i,i,i,·,·
COc1cc(C(=O)C(=O)c2ccc(O)c(OC)c2)ccc1O,i,i,i,i,i,·,·
CC(C)(C#CC(O)(c1ccccc1)c1ccccc1)N1CCCC1,i,i,i,i,-8.9*,92*,87*
Cc1ccc(C(=O)N(CCc2ccccc2)Cc2ccccc2)cc1S(=O)(=O)N1CCCCC1,i,i,i,i,-8.5*,91*,50*
O=[N+]([O-])c1cc(C(F)(F)F)cc([N+](=O)[O-])c1NCCN1CCNCC1,i,i,i,i,i,·,·
COc1ccc(C(=O)/C=C/c2ccc(O)cc2)cc1,i,i,i,i,i,·,·
CC1(C)Cc2c(sc3nc(=S)[nH]c(N)c23)CO1,i,i,i,i,i,·,·
COc1cccc(C(c2c(C)[nH]n(-c3ccccc3)c2=O)c2c(C)[nH]n(-c3ccccc3)c2=O)c1O,i,i,i,i,i,·,·
COC(=O)C1=C(O)/C(=C/c2cccc(OC)c2O)N=C1C,i,i,i,i,i,·,·
